Measurements from ChEMBL document CHEMBL1131232, “New azole antifungals. 3. Synthesis and antifungal activity of 3-substituted-4(3H)-quinazolinones” (J Med Chem, 1998).
≈ marks a conversion by molar mass, not a printed value.

Assays:
Assay type in all cases: functional
[1] = In vitro antifungal activity against 6 filamentous fungi; settings: read-out: MIC
Summary of the method: (§1)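 Agar dilution on Kimmig's agar with 0.5% glycerol, using ATCC strains or clinical isolates. Drug stocks were 800 μg/mL in 50% ethanol, tested as 2-fold dilutions from 80 to 0.03 μg/mL. Inocula were 10⁵ cfu/mL. […] Geometric means took >80 as 160 and ≤0.03 as 0.03.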

[2] = In vitro for antifungal activity against 10 yeasts; settings: read-out: MIC; summary of the method: as §1
Candida albicans [3] = experiment: In vivo antifungal activity against murine candidosis model after peroral administration with 1 mg/kg at various time intervals. (percent protection for 100% mortality with fluconazole-treated group.); settings: route oral
Summary of the method: (§2)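 Groups of 10 male mice were infected iv with 0.2 mL of C. albicans at 2 to 8×10^7 cfu/mL. Drug was given orally as a suspension in 1% Tween + 0.2% carboxymethylcellulose at 1, 4 and 24 h post-infection; controls got vehicle only. Survival was scored on days 3, 5, 7 and 9. Read-out was % survival on the day all untreated controls died, or on the day all mice given fluconazole at the same dose died.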

Candida albicans [4] = experiment: In vivo antifungal activity against murine candidosis model after peroral administration with 1 mg/kg at various time intervals. (percent protection for 100% mortality with untreated group); settings: route oral; summary of the method: as §2
Candida albicans [5] = experiment: In vivo antifungal activity against murine candidosis model after peroral administration with 2.5 mg/kg at various time intervals. (percent protection for 100% mortality with fluconazole-treated group.); settings: route oral; summary of the method: as §2
Candida albicans [6] = experiment: In vivo antifungal activity against murine candidosis model after peroral administration with 2.5 mg/kg at various time intervals. (percent protection for 100% mortality with untreated group); settings: route oral; summary of the method: as §2
Candida albicans [7] = experiment: In vivo antifungal activity against murine candidosis model after peroral administration with 0.5 mg/kg at various time intervals. (percent protection for 100% mortality with fluconazole-treated group.); settings: route oral; summary of the method: as §2
Candida albicans [8] = experiment: In vivo antifungal activity against murine candidosis model after peroral administration with 0.5 mg/kg at various time intervals. (percent protection for 100% mortality with untreated group); settings: route oral; summary of the method: as §2

SMILES | MIC [1] [µg/mL] | MIC [2] [µg/mL] | Protection (Candida albicans [3]) [%] | Protection (Candida albicans [4]) [%] | Protection (Candida albicans [5]) [%] | Protection (Candida albicans [6]) [%] | Protection (Candida albicans [7]) [%] | Protection (Candida albicans [8]) [%]
C[C@@H](n1cnc2cc(C(N)=O)ccc2c1=O)[C@](O)(Cn1cncn1)c1ccc(F)cc1F | > 80 | 25 (≈ 56.8 µM) | – | – | – | – | – | –
Cc1cccc2ncn([C@H](C)[C@](O)(Cn3cncn3)c3ccc(F)cc3F)c(=O)c12 | 40 (≈ 97.2 µM) | 2.6 (≈ 6.32 µM) | 0 | 0 | – | – | – | –
C[C@@H](NC(=O)c1ccc(Cl)cc1NC=O)[C@](O)(Cn1cncn1)c1ccc(F)cc1F | 0.9 (≈ 2 µM) | 0.3 (≈ 0.667 µM) | – | – | 0 | 0 | – | –
C[C@@H](NC(=O)c1ccc(Cl)cc1N)[C@](O)(Cn1cncn1)c1ccc(F)cc1F | 8.9 (≈ 21.1 µM) | 3.7 (≈ 8.77 µM) | – | – | 0 | 20 | – | –
C[C@@H](n1cnc2cc(NN)ccc2c1=O)[C@](O)(Cn1cncn1)c1ccc(F)cc1F | > 80 | 15 (≈ 35.1 µM) | – | – | – | – | – | –
C[C@@H](n1cnc2cc(C#N)ccc2c1=O)[C@](O)(Cn1cncn1)c1ccc(F)cc1F | 3.5 (≈ 8.29 µM) | 0.8 (≈ 1.89 µM) | 0 | 10 | – | – | – | –
C[C@@H](n1cnc2cccc(Cl)c2c1=O)[C@](O)(Cn1cncn1)c1ccc(F)cc1F | 71 (≈ 164 µM) | 3.1 (≈ 7.18 µM) | 0 | 0 | – | – | – | –
C[C@@H](n1cnc2cc(Sc3ccccc3)ccc2c1=O)[C@](O)(Cn1cncn1)c1ccc(F)cc1F | 2 (≈ 3.96 µM) | 0.7 (≈ 1.38 µM) | – | – | – | – | 0 | 0
C[C@@H](n1cnc2cc(NCc3ccccc3)ccc2c1=O)[C@](O)(Cn1cncn1)c1ccc(F)cc1F | 11 (≈ 21.9 µM) | 1.2 (≈ 2.39 µM) | – | – | – | – | 0 | 40
C[C@@H](n1cnc2cc(C(F)(F)F)ccc2c1=O)[C@](O)(Cn1cncn1)c1ccc(F)cc1F | 2.2 (≈ 4.73 µM) | 0.7 (≈ 1.5 µM) | – | – | – | – | 60 | 100
C[C@@H](n1cnc2cc(N3CCOCC3)ccc2c1=O)[C@](O)(Cn1cncn1)c1ccc(F)cc1F | 35 (≈ 72.5 µM) | 1.9 (≈ 3.94 µM) | – | – | – | – | 0 | 20
Cc1nc2cc(Cl)ccc2c(=O)n1[C@H](C)[C@](O)(Cn1cncn1)c1ccc(F)cc1F | 36 (≈ 80.7 µM) | 6.6 (≈ 14.8 µM) | – | – | – | – | – | –
C[C@@H](n1cnc2cc(C(=N)NS(N)(=O)=O)ccc2c1=O)[C@](O)(Cn1cncn1)c1ccc(F)cc1F | > 80 | 40 (≈ 77.1 µM) | – | – | – | – | 0 | 0
C[C@@H](N1CNc2cc(Cl)ccc2C1=O)[C@](O)(Cn1cncn1)c1ccc(F)cc1F | 2.8 (≈ 6.45 µM) | 0.8 (≈ 1.84 µM) | – | – | 0 | 30 | – | –
C[C@@H](n1cnc2ccc(F)cc2c1=O)[C@](O)(Cn1cncn1)c1ccc(F)cc1F | > 80 | 2.4 (≈ 5.78 µM) | 0 | 0 | – | – | – | –
C[C@@H](n1cnc2cc(F)c(F)cc2c1=O)[C@](O)(Cn1cncn1)c1ccc(F)cc1F | 70 (≈ 162 µM) | 1.7 (≈ 3.92 µM) | 0 | 10 | – | – | – | –
C[C@@H](n1cnc2cc(N(C)C)c(F)cc2c1=O)[C@](O)(Cn1cncn1)c1ccc(F)cc1F | 22 (≈ 48 µM) | 1.4 (≈ 3.05 µM) | 0 | 0 | – | – | – | –
C[C@@H](n1cnc2cc(-n3cncn3)ccc2c1=O)[C@](O)(Cn1cncn1)c1ccc(F)cc1F | 80 (≈ 172 µM) | 6.6 (≈ 14.2 µM) | – | – | – | – | <50 | 70
CCC(CC)n1ncn(-c2ccc(N3CCN(c4ccc5ncn([C@H](C)[C@](O)(Cn6cncn6)c6ccc(F)cc6F)c(=O)c5c4)CC3)cc2)c1=O | 28 (≈ 39.4 µM) | 3.7 (≈ 5.21 µM) | – | – | – | – | 0 | 0
C[C@@H](n1cnc2cc(Oc3ccc(Cl)cc3)ccc2c1=O)[C@](O)(Cn1cncn1)c1ccc(F)cc1F | 7.1 (≈ 13.6 µM) | 0.7 (≈ 1.34 µM) | – | – | – | – | 80 | 100
C[C@@H](n1cnc2cc(N3CCN(C)CC3)ccc2c1=O)[C@](O)(Cn1cncn1)c1ccc(F)cc1F | > 80 | 19 (≈ 38.3 µM) | – | – | – | – | 0 | 20
C[C@@H](n1cnc2ccc(Br)cc2c1=O)[C@](O)(Cn1cncn1)c1ccc(F)cc1F | 45 (≈ 94.5 µM) | 1.6 (≈ 3.36 µM) | 0 | 100 | – | – | – | –
C[C@@H](n1cnc2cc(OCC(F)(F)F)ccc2c1=O)[C@](O)(Cn1cncn1)c1ccc(F)cc1F | 15 (≈ 30.3 µM) | 1 (≈ 2.02 µM) | – | – | – | – | 100 | 100
